A selection: hits, their analogues and other compounds. The true share with any hit is near 2.5%.
PRMT1 inh: PRMT1 (human) inhibition, primary screen. hit rate 1.3% among 370,000. inhibition, % at 2.79 µM. recombinant PRMT1, activity-based probe fluorescence polarization;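 active = inhibition above about 21% made by adding two undisclosed values, limit read from the data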
Target sequence (Q99873 whole entry, looked up): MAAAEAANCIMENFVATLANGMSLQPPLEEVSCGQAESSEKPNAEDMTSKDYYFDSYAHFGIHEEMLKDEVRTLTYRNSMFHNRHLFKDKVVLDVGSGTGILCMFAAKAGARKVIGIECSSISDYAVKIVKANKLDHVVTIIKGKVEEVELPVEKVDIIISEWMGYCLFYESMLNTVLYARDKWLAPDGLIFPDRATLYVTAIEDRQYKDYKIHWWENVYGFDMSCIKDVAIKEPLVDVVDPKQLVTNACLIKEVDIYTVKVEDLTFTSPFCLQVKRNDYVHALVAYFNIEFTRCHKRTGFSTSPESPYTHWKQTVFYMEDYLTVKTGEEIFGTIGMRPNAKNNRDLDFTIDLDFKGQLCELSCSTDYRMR
SIAE primary: human SIAE inhibition, primary screen. Q9HAT2. SIAE FP-Rh probe binding, fluorescence polarization. inhibition, % at 9.66 µM. hit rate 0.69% among 370,000;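 active = inhibition above a cutoff: mean of compounds within the control limits plus 3 SD of those, cut at about 17% in these data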;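 note: 0% = plate median of compound wells and 100% = probe without SIAE protein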
HTRA1 inh: inhibitors of human serine peptidase HTRA1. inhibition, % at 5.96 µM. Q92743. recombinant HTRA1, FP-rhodamine activity-based probe, fluorescence polarization. AID 504803. hit rate 0.5% among 340,000; in the data active = inhibition above about 36%;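 note: 0% = enzyme with DMSO and 100% = wells lacking enzyme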
mABHD4 FP: ABHD4 (mouse) inhibition, primary FP screen; inhibition, % at 8.92 µM; AID 720543; hit rate 0.54% among 370,000; Q8VD66; purified mABHD4, FP-Rh probe fluorescence polarization;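 active = inhibition exceeding the mean over every tested compound plus 3 SD, cut at about 30% in these data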;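 note: 0% = plate median of compound wells and 100% = S159A mutant with DMSO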
Target sequence (Q8VD66 whole entry, looked up): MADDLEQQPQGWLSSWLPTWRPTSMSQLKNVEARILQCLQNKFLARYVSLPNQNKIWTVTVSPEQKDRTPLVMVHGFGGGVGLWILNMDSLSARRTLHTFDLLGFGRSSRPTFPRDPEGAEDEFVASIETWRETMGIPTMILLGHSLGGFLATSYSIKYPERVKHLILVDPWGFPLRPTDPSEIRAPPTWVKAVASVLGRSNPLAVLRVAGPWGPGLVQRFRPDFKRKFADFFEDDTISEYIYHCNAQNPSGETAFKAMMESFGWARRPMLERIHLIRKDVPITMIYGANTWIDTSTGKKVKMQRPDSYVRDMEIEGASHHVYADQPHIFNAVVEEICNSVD
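Test system: mABHD4 protein | Buffer or medium: HEPES pH 7.0 buffer, 150 mM NaCl, 0.01% Pluronic F-127 | Probe or stimulus: FP-Rh fluorescent activity-based probe, added after compound pre-incubation | Timing: Pre-incubation 45 min, probe exposure 60 min, at 25 °C | Technique: Fluorescence polarization, excitation 525 nm, emission 598 nm, BODIPY TMR filters | Repeats: Single well per compound (singlicate)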
TCR CD3 inh: inhibitors of human TCR-CD3 interaction; inhibition, % at 9.4 µM; AID 651800; hit rate 0.37% among 360,000; TAMRA-labeled TCR probe fluorescence, biochemical; in the data active = inhibition above about 19%;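 note: recombinant mutant TCR 2C K166C tagged with TAMRA read by polarization; 0% = receptor in buffer alone and 100% = receptor with positive control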
mABHD4 conf: ABHD4 (mouse) inhibition, FP confirmation; inhibition, % at 8.92 µM; hit rate 55% among 1,800; purified mABHD4, FP-Rh probe fluorescence polarization; shares compounds with mABHD4 FP;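 active = mean inhibition across replicates above the hit cutoff set in the primary screen, cut at about 30% in these data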;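 note: 0% = wild-type ABHD4 with DMSO and 100% = catalytically dead S159A mutant with DMSO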
* hit, by the source's call; nt = no result given.

SMILES	PRMT1 inh	SIAE primary	HTRA1 inh	mABHD4 FP	TCR CD3 inh	mABHD4 conf
O=C(c1cc(C2CC2)on1)N(C1CCCCC1)C1CCCCC1	-1.7	-2.9	nt	-3.8	nt	nt
COc1ccc(CCC(=O)Nc2nc3c(s2)CN(C)CC3)cc1OC	-0.6	2.3	0.2	89.0*	-0.1	3.0
COc1ccc(C(CCN2CCOCC2)c2c(O)cc(OC)cc2OC)cc1 (centres undefined)	5.0	-3.8	-0.6	3.3	-2.8	nt
O=C(c1ccc2ncsc2c1)N1CCCCC1	8.4	4.3	4.5	-1.7	7.2	nt
CC(=O)c1cc(-c2cc(C(=O)O)cc([N+](=O)[O-])c2)c(=O)n2c1CCC2	3.6	-0.7	nt	8.5	nt	nt
CCC[C@@H](CN1CCC[C@H]1CN1C(N)=NC[C@H]1CC(C)C)N1C[C@@H](Cc2ccccc2)N(CCCC2CCCC2)C1=N	2.6	15.0	-5.5	34.1*	2.0	26.2
N#Cc1c(NC(=O)c2cccc(S(=O)(=O)Nc3ccc(C(=O)O)cc3)c2)sc2c1CCCC2	0.7	-8.4	-1.9	35.8*	1.3	30.2*
O=C(O)c1ccc(N/N=C/c2cn(Cc3ccccc3F)c3ccccc23)cc1	17.8	14.7	4.5	46.4*	1.4	68.7*
Cc1ccc(NC(=O)CSCc2ccco2)cc1	6.4	-4.9	-1.9	3.2	-2.9	nt
CC(C)(C)c1ccc(S(=O)(=O)NC(=O)C2(C)CCN2C(=O)Cc2ccc(-c3ccccc3)cc2)cc1 (centres undefined)	1.8	0.7	nt	44.6*	0.4	15.0
COc1ccccc1N1C(=N)S/C(=C\c2ccc(-c3ccccc3C(=O)O)o2)C1=O	2.8	0.6	-2.4	11.9	-1.1	nt
c1ccc(CSc2nnnn2-c2ccccc2)cc1	-1.2	8.1	0.0	-7.0	-1.2	nt
O=C1NN(c2cccc(Br)c2)C(=O)/C1=C\c1ccccc1	14.8	6.5	-4.3	37.2*	-0.2	3.5
Cc1ccc(CN2C(=O)N/C(=C/c3ccc(-c4ccc(C(=O)O)cc4)o3)C2=O)cc1	13.0	-2.3	-4.6	4.9	0.2	nt
CCN(CC)C(=O)CC[C@@H]1CC[C@]2(CCCN(Cc3ccc(Cl)cc3)C2)O1	1.8	-4.2	nt	-2.8	nt	nt
CC(C)(C)c1ccc(C(=O)N/C(=C\c2cccc([N+](=O)[O-])c2)C(=O)Nc2cccc(C(=O)O)c2)cc1	1.3	-2.5	-26.7	33.3*	0.6	31.2*
CSc1ccc(C(=S)N2CCN(CCO)CC2)cc1	21.1	2.9	5.0	-0.1	2.7	nt
CCN(CC)c1nc(C)c2c(c1C#N)CC(C)(C)OC2	4.1	-1.0	1.4	-7.3	-2.0	nt
COc1ccc(Cl)cc1/C=C1/C(=O)ON=C1C	-0.8	6.7	2.6	-4.4	-8.2	nt
Cc1nc2ccccc2c(=O)n1Cc1ccco1	4.8	-2.0	nt	-6.1	-8.1	nt
Cn1cnnc1Sc1nc2ccccc2nc1NS(=O)(=O)c1ccccc1	1.4	-3.2	4.0	-3.7	-5.5	nt
CCOCCCNc1ncnc2c1[nH]c1ccccc12	-1.7	1.4	1.9	5.7	4.0	nt
CCN(CC)CCCNC(=O)CC1Oc2ccccc2NC1=O (centres undefined)	3.5	-3.0	nt	2.9	nt	nt
O=C(Nc1ccc(Oc2cccc(C(F)(F)F)c2)nc1)c1ccco1	-1.0	6.4	-10.4	-3.0	3.2	nt
CSc1ccc(C=NNc2ccc(S(=O)(=O)Nc3ccccc3C(=O)O)cc2[N+](=O)[O-])cc1	2.4	12.0	16.0	32.2*	-1.2	77.5*
SMILES	PRMT1 inh	SIAE primary	HTRA1 inh	mABHD4 FP	TCR CD3 inh	mABHD4 conf
CCN(CC)c1ccc(C(=C2C=CC(=[N+](CC)CC)C=C2)c2ccccc2)cc1	-0.4	13.1	19.9	71.0*	5.1	102.7*
Cc1ccc(C=Nc2ccc(N(C)C)cc2)o1	12.3	9.8	52.5*	39.7*	8.1	33.5*
O=C(NCc1ccccc1)C1(C(=O)C2CC2)CC(c2ccccc2C(F)(F)F)=NO1 (centres undefined)	-0.5	-0.6	nt	0.8	nt	nt
CCOc1cccc(C=NNc2ccc(S(=O)(=O)Nc3ccccc3C(=O)O)cc2[N+](=O)[O-])c1O	0.3	-0.7	14.0	61.9*	2.6	66.1*
O=[N+]([O-])c1ccccc1N=Nc1ccc(O)cc1O	4.2	12.4	nt	31.6*	-5.5	53.6*
O=c1c2ccccc2[nH]c2ccc(O)cc12	11.2	10.6	18.9	40.9*	10.7	26.4
O=C(O)CC/C(=C\c1ccc(N2CCCC2)c([N+](=O)[O-])c1)c1nc2ccccc2s1	11.9	-13.8	10.4	45.8*	-7.9	50.5*
NC(=S)N/N=C1\c2ccccc2-c2c(C(=O)O)cccc21	0.7	-29.2	-1.8	41.9*	9.1	47.1*
CC(C)=CCN1C(=O)[C@]2(OCCC=C[C@H]2C)c2c(Br)cccc21	-0.5	1.9	nt	-5.7	6.5	nt
CCN(CCNCC(O)COc1ccccc1C(C)C)c1cccc(C)c1 (centres undefined)	-4.1	2.6	13.8	31.6*	3.2	40.8*
CC1(C)C=C2C(N(CC3CC3)C(=N)N2C(=O)OCc2ccccc2)n2c(=O)n(-c3ccccc3)c(=O)n21 (centres undefined)	-1.7	5.9	nt	-0.7	nt	nt
CCCCNC(=O)C[C@@H]1C(=O)N2CCCC3=C2[C@@]1(C(=O)OC)CCCC3	2.7	-3.6	nt	1.2	nt	nt
CN(C)CCNc1cccc2sc3ccc(O)cc3c(=O)c12	7.7	4.6	nt	30.9*	3.1	17.7
CCOc1ccc2[nH]c3c(N4CCc5ccccc5C4)ncnc3c2c1	-6.5	16.1	nt	34.9*	-2.9	53.3*
Cc1nnc(SCC(=O)Nc2sccc2C#N)s1	8.6	0.0	1.1	7.0	6.0	nt
CCN(Cc1ccccc1)C(=O)COC(=O)c1cc(S(=O)(=O)Nc2ccccc2OC)ccc1O	1.0	-6.8	3.5	30.9*	2.6	43.9*
CN1CCN(Cc2c(O)ccc3occ(C(=O)c4ccccc4)c23)CC1	1.6	-0.1	7.1	2.7	5.6	nt
CN(C)c1ccc(C=Nc2ccc(N(C)C)cc2)cc1	21.9*	13.5	34.7	37.4*	14.8	22.1
O=C(CSc1nnc(COc2ccc(Cl)cc2)n1Cc1ccco1)Nc1ccc2c(c1)OCO2	-2.6	7.4	nt	2.0	nt	nt
CCCCNS(=O)(=O)/C=C/c1cc(C)ccc1CNC(=O)OC(C)(C)C	-4.5	7.7	nt	-10.3	nt	nt
Cc1cc2c(cc1C)N(C(=O)CSC1=NCCS1)C(C)(C)c1ssc(=S)c1-2	7.2	8.5	30.1	37.0*	3.2	14.0
Oc1ccc(NC(=S)Nc2ccc(O)cc2)cc1	4.3	14.3	20.9	49.2*	13.3	-7.2
O=C1Nc2ccccc2S/C1=C/NCc1ccccc1Cl	20.1	12.8	1.6	1.0	0.4	nt
CCC[C@@H](CN1CCC[C@H]1CN1C(N)=NC[C@H]1CC(C)C)N1C[C@@H](Cc2ccccc2)N(CCc2ccc(Cl)c(Cl)c2)C1=N	5.3	10.4	17.4	30.3*	-2.1	35.5*
CCc1cc(-c2ccc3c(c2)COc2c4ccccc4nn2-3)on1	10.5	-3.4	-21.8	31.6*	-1.6	-7.3
NNc1nc2c(F)cccc2s1	7.3	10.6	23.8	76.8*	-4.7	31.8*

Screens as filed in PubChem.
